Experimental data reported in ChEMBL document CHEMBL1126159, “A novel class of enkephalinase inhibitors containing a C-terminal sulfo group” (J Med Chem, 1992).

Legend:
Neprilysin [1] = target: T1, Neprilysin (Rattus norvegicus, UniProt P07861); assay: The compound was tested in vitro for its inhibitory activity against Enkephalinase enzyme
T1 sequence (P07861 whole entry): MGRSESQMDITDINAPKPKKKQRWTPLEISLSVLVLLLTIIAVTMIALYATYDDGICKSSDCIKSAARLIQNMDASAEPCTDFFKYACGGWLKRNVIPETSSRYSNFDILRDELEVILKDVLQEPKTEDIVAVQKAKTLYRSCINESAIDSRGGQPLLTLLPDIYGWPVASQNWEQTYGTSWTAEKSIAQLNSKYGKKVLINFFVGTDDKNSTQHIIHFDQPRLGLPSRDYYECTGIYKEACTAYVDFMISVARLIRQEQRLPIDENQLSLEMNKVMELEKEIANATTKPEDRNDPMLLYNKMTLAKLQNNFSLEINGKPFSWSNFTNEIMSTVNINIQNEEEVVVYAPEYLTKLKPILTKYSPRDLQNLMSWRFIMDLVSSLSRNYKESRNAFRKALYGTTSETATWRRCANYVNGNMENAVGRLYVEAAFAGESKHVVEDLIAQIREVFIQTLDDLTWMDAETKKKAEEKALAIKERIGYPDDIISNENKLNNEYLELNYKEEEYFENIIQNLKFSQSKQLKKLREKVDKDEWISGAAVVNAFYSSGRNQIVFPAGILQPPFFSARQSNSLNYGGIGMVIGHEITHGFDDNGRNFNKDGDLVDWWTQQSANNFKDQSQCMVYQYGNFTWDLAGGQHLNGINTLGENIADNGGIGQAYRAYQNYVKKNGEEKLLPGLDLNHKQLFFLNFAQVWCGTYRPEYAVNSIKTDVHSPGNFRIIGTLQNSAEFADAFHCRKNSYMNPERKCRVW
In short: (§1)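 Rat striatal membranes (male Std:Wistar) were solubilized with 1% Triton X-100 in 50 mM Tris-HCl pH 7.7 and fractionated on DEAE-cellulose; the enkephalin dipeptidylcarboxypeptidase fraction served as enzyme. IC50 by log-probit from 3–4 concentrations, run 2–3 times.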

Neprilysin [2] = target: T1, Neprilysin; assay: In vitro inhibitory activity against enkephalinase enzyme from rat.
In short: as §1, with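 “enzyme. […] Reaction was stopped with 0.2 N HCl, products separated on Porapak Q, and [3H]Tyr-Gly-Gly measured.” for “enzyme.”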

[3] = target: T2, Angiotensin-converting enzyme (Oryctolagus cuniculus, UniProt P12822); assay: In vitro inhibitory activity against Angiotensin I converting enzyme from rabbit lung
T2 sequence (P12822 whole entry): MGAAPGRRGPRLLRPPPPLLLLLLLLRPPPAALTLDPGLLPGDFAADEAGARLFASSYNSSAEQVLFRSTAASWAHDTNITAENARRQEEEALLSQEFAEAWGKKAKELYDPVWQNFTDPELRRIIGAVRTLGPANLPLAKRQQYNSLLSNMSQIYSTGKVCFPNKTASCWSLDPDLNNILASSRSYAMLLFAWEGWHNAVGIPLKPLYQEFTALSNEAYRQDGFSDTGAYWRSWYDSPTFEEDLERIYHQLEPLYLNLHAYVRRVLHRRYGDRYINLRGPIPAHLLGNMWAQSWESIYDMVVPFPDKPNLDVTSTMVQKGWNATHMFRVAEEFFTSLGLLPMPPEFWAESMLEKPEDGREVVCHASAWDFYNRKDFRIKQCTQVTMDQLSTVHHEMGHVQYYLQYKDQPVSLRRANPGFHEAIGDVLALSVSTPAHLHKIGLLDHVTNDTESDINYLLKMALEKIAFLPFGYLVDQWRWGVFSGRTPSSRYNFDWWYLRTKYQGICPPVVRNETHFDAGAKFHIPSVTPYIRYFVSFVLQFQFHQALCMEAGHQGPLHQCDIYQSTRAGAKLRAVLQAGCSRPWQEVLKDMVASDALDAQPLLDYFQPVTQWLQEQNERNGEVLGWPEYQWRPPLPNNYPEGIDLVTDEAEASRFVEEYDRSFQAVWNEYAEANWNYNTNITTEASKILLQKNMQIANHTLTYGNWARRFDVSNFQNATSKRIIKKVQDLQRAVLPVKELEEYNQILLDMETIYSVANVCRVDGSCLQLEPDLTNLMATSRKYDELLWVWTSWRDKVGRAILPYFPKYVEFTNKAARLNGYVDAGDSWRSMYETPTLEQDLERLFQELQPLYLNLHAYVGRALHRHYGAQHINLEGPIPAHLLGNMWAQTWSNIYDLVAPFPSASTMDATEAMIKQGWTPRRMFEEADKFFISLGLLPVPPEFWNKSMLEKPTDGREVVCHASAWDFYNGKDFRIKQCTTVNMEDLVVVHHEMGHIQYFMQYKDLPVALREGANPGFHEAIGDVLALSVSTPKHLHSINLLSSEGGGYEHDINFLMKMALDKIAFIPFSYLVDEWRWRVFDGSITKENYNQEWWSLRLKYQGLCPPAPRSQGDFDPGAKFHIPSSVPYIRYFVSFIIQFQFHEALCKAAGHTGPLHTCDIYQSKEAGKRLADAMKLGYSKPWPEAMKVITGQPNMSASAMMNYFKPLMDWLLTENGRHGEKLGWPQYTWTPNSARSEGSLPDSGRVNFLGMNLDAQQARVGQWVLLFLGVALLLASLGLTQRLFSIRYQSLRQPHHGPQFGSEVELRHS
In short: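 Enzyme source was rabbit lung ACE. The inhibition procedure followed an earlier published method.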

[4] = target: T2, Angiotensin-converting enzyme; assay: In vitro inhibitory activity against angiotensin I converting enzyme (ACE) from rabbit lung
Mus musculus [5] = assay: The compound was tested for administrating the compound intravenously; assay type: functional; settings: iv
In short: (§2)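 Female ddY mice (18–22 g) were dosed iv 5 min before ip phenylbenzoquinone (0.03% in 5% aqueous EtOH, 10 mL/kg). Writhes were counted for 15 min starting 5 min after phenylbenzoquinone. More than 50% reduction versus vehicle control counted as effective; ED50 given with 95% confidence limits.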

Mus musculus [6] = assay: The compound was tested for administrating the compound intracisternally; assay type: functional
In short: as §2, with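 “received 10 µL aqueous solution intracisternally 1” for “were dosed iv 5”, “phenylbenzoquinone. Mice with behavioural change after injection were excluded.” for “phenylbenzoquinone.”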

Row | SMILES | IC50 (Neprilysin [2]) | also measured
1 | O=C(Nc1ccc(S(=O)(=O)O)cc1)C(CS)Cc1ccc([N+](=O)[O-])cc1 (stereo unspecified) | – | IC50 (Neprilysin [1]): 14 nM
2 | O=C(Nc1cccc(S(=O)(=O)O)c1)C(CS)Cc1ccccc1 (stereo unspecified) | 0.27 nM | IC50 [3]: 290000 nM
3 | CC(C)CC(CS)C(=O)NCCS(=O)(=O)O (stereo unspecified) | – | IC50 (Neprilysin [1]): 5.2 nM
4 | O=C(Nc1ccc(S(=O)(=O)O)cc1)C(CS)Cc1ccc(C(F)(F)F)cc1 (stereo unspecified) | 150 nM | –
5 | O=C(Nc1ccc(S(=O)(=O)O)cc1)C(CS)Cc1cccc2ccccc12 (stereo unspecified) | 34 nM | –
6 | Cc1ccc(CC(CS)C(=O)NCCS(=O)(=O)O)cc1 (stereo unspecified) | 3.1 nM | –
7 | CN(C)c1ccc(CC(CS)C(=O)Nc2ccc(S(=O)(=O)O)cc2)cc1 (stereo unspecified) | 14 nM | –
8 | O=C(Nc1ccc(S(=O)(=O)O)c2ccccc12)C(CS)Cc1ccccc1 (stereo unspecified) | – | IC50 [4]: 37000 nM; IC50 (Neprilysin [1]): 7.4 nM
9 | O=C(Nc1ccccc1S(=O)(=O)O)C(CS)Cc1ccccc1 (stereo unspecified) | 140 nM | –
10 | O=C(NCCS(=O)(=O)[O-])[C@H](CS)Cc1ccccc1.[Na+] | 4.4 nM | ED50 (Mus musculus [5]): 43.3 mg/kg; IC50 [3]: 740000 nM; ED50 (Mus musculus [6]): 17.7 µg mouse-1
11 | O=C(Nc1ccc(S(=O)(=O)O)cc1)C(CS)CCCc1ccccc1 (stereo unspecified) | 110 nM | –
12 | O=C(Nc1ccc(S(=O)(=O)O)cc1)C(CS)Cc1noc2ccccc12 (stereo unspecified) | 12 nM | –
13 | O=C(NCCS(=O)(=O)[O-])C(CS)Cc1ccccc1.[Na+] (stereo unspecified) | 1.5 nM | ED50 (Mus musculus [5]): 18 mg/kg; IC50 [3]: 720000 nM; ED50 (Mus musculus [6]): 20 µg mouse-1
14 | O=C(NCCS(=O)(=O)O)C(CS)CCCc1ccccc1 (stereo unspecified) | 11 nM | –
15 | CN(CCS(=O)(=O)O)C(=O)C(CS)Cc1ccccc1 (stereo unspecified) | 490 nM | –
16 | O=C(Nc1ccc(S(=O)(=O)O)cc1)C(CS)Cc1ccc(F)cc1 (stereo unspecified) | 5 nM | –
17 | CC(C)CC(NC(=O)C(CS)Cc1ccccc1)S(=O)(=O)O (stereo unspecified) | 250 nM | –
18 | CC(NC(=O)C(CS)Cc1ccccc1)S(=O)(=O)O (stereo unspecified) | 31 nM | –
19 | CC(C)CC(CS)C(=O)Nc1ccc(S(=O)(=O)O)cc1 (stereo unspecified) | 0.9 nM | –
20 | CN(C)c1ccc(CC(CS)C(=O)NCCS(=O)(=O)O)cc1 (stereo unspecified) | 37 nM | –
21 | O=C(NCCS(=O)(=O)O)C(CS)Cc1ccc([N+](=O)[O-])cc1 (stereo unspecified) | – | IC50 (Neprilysin [1]): 17 nM
22 | O=C(O)CNC(=O)C(CS)Cc1ccccc1 (stereo unspecified) [THIORPHAN] | – | ED50 (Mus musculus [5]): 72 mg/kg; ED50 (Mus musculus [6]): 17 µg mouse-1

Second part, led by results:

Row | IC50 (Neprilysin [2]) | SMILES | also measured
23 | 1.7 nM | O=C(Nc1ccc(S(=O)(=O)O)cc1)C(CS)Cc1ccccc1 (stereo unspecified) | IC50 [3]: 210000 nM
24 | 4200 nM | O=C(C(CS)Cc1ccccc1)N(CCS(=O)(=O)O)C1CC1 (stereo unspecified) | –
25 | 3.2 nM | COc1ccc(CC(CS)C(=O)Nc2ccc(S(=O)(=O)O)cc2)cc1 (stereo unspecified) | –
26 | 2.5 nM | Cc1ccc(CC(CS)C(=O)Nc2cccc(S(=O)(=O)O)c2)cc1 (stereo unspecified) | –
27 | 5.4 nM | O=C(NCCCS(=O)(=O)O)C(CS)Cc1ccccc1 (stereo unspecified) | –
28 | 8.4 nM | O=C(NCCS(=O)(=O)O)C(CS)Cc1cccc2ccccc12 (stereo unspecified) | –
29 | 11 nM | O=C(NCc1ccc(S(=O)(=O)O)cc1)C(CS)Cc1ccccc1 (stereo unspecified) | –
30 | 0.82 nM | O=C(NCCS(=O)(=O)[O-])[C@@H](CS)Cc1ccccc1.[Na+] | ED50 (Mus musculus [5]): 8.5 mg/kg; IC50 [3]: 430000 nM; ED50 (Mus musculus [6]): 11.8 µg mouse-1
31 | 33 nM | O=C(Nc1ccc(S(=O)(=O)O)cc1)C(CS)Cc1cccnc1 (stereo unspecified) | –
32 | 2.2 nM | O=C(NCS(=O)(=O)O)C(CS)Cc1ccccc1 (stereo unspecified) | IC50 [3]: 12000 nM
33 | 2.4 nM | CC(C)CC(CS)C(=O)Nc1cccc(S(=O)(=O)O)c1 (stereo unspecified) | –
34 | 4.4 nM | COc1ccc(CC(CS)C(=O)NCCS(=O)(=O)O)cc1 (stereo unspecified) | –
35 | 52 nM | O=C(Nc1ccc(S(=O)(=O)O)cc1)C(CS)Cc1ccc(-c2ccccc2)cc1 (stereo unspecified) | –
36 | 1.1 nM | Cc1ccc(CC(CS)C(=O)Nc2ccc(S(=O)(=O)O)cc2)cc1 (stereo unspecified) | –
37 | 3.5 nM | O=C(NCCS(=O)(=O)O)C(CS)Cc1ccc(F)cc1 (stereo unspecified) | –
